Measured values taken from ChEMBL document CHEMBL1132241, “Novel multidrug resistance reversal agents” (J Med Chem, 1999).

Columns and labels:
[1] = Partition coefficient (logP); format: physicochemical; conditions: octanol/water
[2] = system: Mus musculus; experiment: Percent increase in mean life span in mice infected with leukemia P388/VCR, at 25 mg/Kg dose; format: functional
Method in brief: (§1)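 CDF1 mice (groups of 10–15) were implanted ip with 1 × 10^6 P388/VCR cells. Agent plus 0.2 mg/kg vincristine were given together ip once daily on days 1–7, starting 1 day post-implant, in cremophor/ethanol or propylene glycol/ethanol vehicle. Survival was recorded to 30 days. Result is the % increase in mean life span versus placebo control.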

[3] = system: Mus musculus; experiment: Percent increase in mean life span relative to treatment with an equivalent dose of vincristine alone at 25 mg/kg in mice with vincristine-resistantmurine leukemia P388/VCR cells; format: functional
Method in brief: (§2)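 CDF1 mice were implanted ip with 1 × 10^6 P388/VCR cells. Agent and 0.2 mg/kg vincristine were given simultaneously ip once daily, days 1–7. Mean survival over up to 30 days was compared with vincristine alone at an equivalent dose, giving % increase in life span. Student t-test was applied to mean survival time.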

[4] = system: Mus musculus; experiment: Percent tumor growth inhibition against human epidermoid carcinoma KB/8.5 implanted subcutaneously in mice at 50 mg/kg of compound along with 8 mg/kg (DOX ) was determined; format: functional
Method in brief: (§3)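 Athymic nude mice bearing sc KB/8.5 tumors (8×10^6 cells, colchicine withdrawn for two passages), grouped at 100–300 mg tumor mass, 5–10 mice/group. Doxorubicin 8 mg/kg given once iv; reversal agent or placebo given sc 2 h before and 2 h after. Tumor mass on day 14 used for relative tumor growth versus doxorubicin alone; Student t-test on log RTG.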

[5] = system: S1B1-20; experiment: (§4) In vitro concentration at which 50% of human colon carcinoma cells (S1-B1-20) resistant to bisantrene have survived; format: ADME, cell-based; conditions: s1b1-20, read-out: LD50 (the source's name)
Method in brief: (§5)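 S1-B1-20 cells (LS 174 T-derived S1 clone selected in bisantrene over 12–16 weeks), trypsinized, 20 000 cells/well. Test agent alone in DMSO (≤0.1% final), 0.1–80 µM, 3 days at 37 °C, 7% CO2. Survival by sulforhodamine B read at 540 nm versus untreated cells. Two to four measurement sets were made, and the value is the concentration giving 50% survival from a best-fit curve.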

[6] = system: S1B1-20; experiment: In vitro concentration required to inhibit tumor activity on subclone of human colon carcinoma cells (S1-B1-20) resistant to bisantrene; format: functional, cell-based
Method in brief: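 S1-B1-20 cells (S1 clone of LS 174 T, selected in bisantrene over 12–16 weeks) plated at 20 000 cells/well with or without 20 μM bisantrene, plus test agent 0.1–80 μM from DMSO stock (final DMSO ≤0.1%). 3 days, 37 °C, 7% CO2. Survival by sulforhodamine B at 540 nm. IC50 from best-fit curve of difference score (survival alone minus survival with bisantrene) at 50; 2–4 sets of measurements.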

[7] = system: Mus musculus; experiment: Relative tumor growth inhibition against human epidermoid carcinoma KB/8.5 implanted subcutaneously only in mice at 8 mg/kg (DOX); format: functional; conditions: route subcutaneous
Method in brief: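 KB/8.5 cells grown in RPMI 1640 with 5% fetal calf serum plus colchicine (10 ng/mL), which was removed for two passages. 8 × 10^6 cells were then implanted sc in athymic nude mice. At 100-300 mg tumor mass, mice were grouped 5-10/group. Doxorubicin was given as a single iv dose (8 mg/kg). Tumor mass was measured on day 14, and relative growth was compared with saline control.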

[8] = system: Mus musculus; experiment: Percent increase in mean life span when 0.2 mg/kg vincristine was administered ip once daily on days 1-7, in mice infected with leukemia P388/VCR; format: functional; design: concentration or dose not given beside the values; conditions: route intraperitoneal
Method in brief: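 CDF1 mice bearing ip P388/VCR (1 × 10^6 cells) received 0.2 mg/kg vincristine ip once daily on days 1–7. Mean survival to 30 days was expressed as % increase in life span relative to placebo control.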

[9] = as §4; format: ADME, cell-based, S1B1-20; conditions: S1-B1-20 human colon carcinoma cells resistant to bisantrene, read-out: LD50 (the source's name); method in brief: as §5
[10] = system: Mus musculus; experiment: Percent increase in mean life span in mice infected with leukemia P388/VCR, at 50 mg/Kg dose; format: functional; method in brief: as §1
[11] = system: Mus musculus; experiment: Percent increase in mean life span in mice infected with leukemia P388/VCR, at 100 mg/Kg dose; format: functional
Method in brief: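 CDF1 mice were implanted ip with 1 × 10^6 P388/VCR cells (line passaged in DBA/2 ascites). Agent at 100 mg/kg in Cremophor/ethanol/saline was given ip once daily on days 1–7 without vincristine. Survival was followed to 30 days. Result is the % increase in mean life span versus placebo.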

[12] = system: Mus musculus; experiment: Percent increase in mean life span relative to treatment with an equivalent dose of vincristine alone at 50 mg/kg in mice with vincristine-resistantmurine leukemia P388/VCR cells; format: functional; method in brief: as §2
[13] = system: Mus musculus; experiment: Percent increase in mean life span in mice infected with leukemia P388/VCR, at 12.5 mg/Kg dose; format: functional; method in brief: as §1
[14] = system: Mus musculus; experiment: Percent increase in mean life span relative to treatment with an equivalent dose of vincristine alone at 12.5 mg/kg in mice with vincristine-resistantmurine leukemia P388/VCR cells; format: functional; method in brief: as §2
[15] = system: Mus musculus; experiment: Percent tumor growth inhibition against human epidermoid carcinoma KB/8.5 implanted subcutaneously in mice at 100 mg/kg of compound along with 8 mg/kg (DOX ) was determined; format: functional; method in brief: as §3
[16] = system: Mus musculus; experiment: Percent tumor growth inhibition obtained for the combination of DOX(8 mg/kg) together with MDR reversal agent versus DOX (8 mg/kg) alone on day 14 at 100 mg/kg dose(in vivo); format: functional; conditions: 336 h, read-out: TGI; method in brief: as §3
[17] = system: Mus musculus; experiment: Percent increase in mean life span relative to treatment with an equivalent dose of vincristine alone at 6.3 mg/kg in mice with vincristine-resistantmurine leukemia P388/VCR cells; format: functional; method in brief: as §2
[18] = system: Mus musculus; experiment: Percent increase in mean life span in mice infected with leukemia P388/VCR, at 6.3 mg/Kg dose; format: functional; method in brief: as §1
[19] = system: Mus musculus; experiment: Percent tumor growth inhibition against human epidermoid carcinoma KB/8.5 implanted subcutaneously in mice at 25 mg/kg of compound along with 8 mg/kg (DOX ) was determined; format: functional; method in brief: as §3

SMILES | logP ([1]; read-out: logP) | CC50 [5] [µM] | IC50 ([6]; s1b1-20) [µM] | Relative tumor growth [7] | ILS [8] [%] | CC50 [9] [µM] | IC50 ([6]; Homo sapiens, S1B1-20) [µM] | other results
COc1ccc(C(C#N)(CCCCCN2Cc3cc(OC)c(OC)cc3C2)Sc2ccc(C)cc2)cc1OC (stereo in doubt; 28a) | 5.55 | 22.8 | 0.81 | 67 | 15 | – | – | ILS at 25 mg/kg [2]: 63%; ILS at 25 mg/kg [3]: 41%; TGI [4]: 65%
COc1ccc(C(C#N)(CCCCCCCCCCCN2CCc3cc(OC)c(OC)cc3C2)Sc2ccc(C)cc2)cc1OC (stereo not given) | – | – | – | 39 | 24 | 10.8 | 1.74 | logP [1]: 9.35; ILS at 25 mg/kg [2]: 42%; ILS at 25 mg/kg [3]: 14%; TGI [4]: 61%
COc1ccc(C(C#N)(CCCN2CCc3cc(OC)c(OC)cc3C2)Sc2ccc(C)cc2)cc1OC (stereo not given) | 5.12 | – | – | 39 | 51 | 24 | 0.46 | ILS at 50 mg/kg [10]: 73%; ILS at 100 mg/kg [11]: -3%; TGI [4]: 63%; ILS at 50 mg/kg [12]: 15%
COc1ccc2c(c1)CCN(CCCCCC(C#N)(Sc1ccc(C)cc1)c1ccc(OC)c(OC)c1)C2 (stereo not given) | 6.64 | – | – | – | 26 | 15.7 | 1.92 | ILS at 12.5 mg/kg [13]: 56%; ILS at 12.5 mg/kg [14]: 24%
COc1cc2c(cc1OC)CN(CCCCCCC(Sc1ccccc1)c1ccccc1)CC2 (stereo not given) | 7.99 | – | – | 59 | 15 | 24.6 | 3.82 | TGI [15]: 65%; ILS at 25 mg/kg [2]: 68%; ILS at 25 mg/kg [3]: 46%
COc1ccc(C(C#N)(CCCCCN2Cc3cc(OC)c(OC)cc3C2)Sc2ccc(C)cc2)cc1OC (stereo in doubt; 44) | – | 11.4 | 0.26 | – | – | – | – | –
COc1ccc(C(C#N)(CCCCCN2CCc3cc(OC)c(OC)cc3C2)Sc2ccc(C)cc2)cc1OC (stereo not given) | 6.18 | – | – | 69 | 37 | 13.6 | 0.37 | ILS at 100 mg/kg [11]: -4%; ILS at 12.5 mg/kg [13]: 83%; ILS at 12.5 mg/kg [14]: 33%; TGI [4]: 59%
COc1ccc(C(C#N)(CCCCCN2CCc3cc(OC)c(OCCCl)cc3C2)Sc2ccc(C)cc2)cc1OC (stereo not given) | 6.77 | – | – | 75 | – | 16.8 | 0.37 | inhibition in vivo at 100 mg/kg [16]: 64%
COC(=O)C(CCCN1CCc2cc(OC)c(OC)cc2C1)(Sc1ccc(C)cc1)c1ccc(OC)c(OC)c1 (stereo not given) | 5.54 | – | – | – | 13 | 32.8 | 1.47 | ILS at 50 mg/kg [10]: 25%; ILS at 50 mg/kg [12]: 11%
COc1cc2c(cc1OC)CN(CCCCCCC(Sc1ccc(C)cc1)c1ccc(OC)c(OCCn3ccnc3)c1)CC2 (stereo in doubt; 47) | – | 5.64 | 0.29 | – | – | – | – | TGI [15]: 56%; Relative tumor growth ([7]; 8 mg/kg): 80
COc1ccc(C(C#N)(CCCCCCN2CCc3cc(OC)c(OC)cc3C2)Sc2ccc(C)cc2)cc1OC (stereo not given) | 6.71 | – | – | – | 37 | 13.5 | 0.3 | ILS at 12.5 mg/kg [13]: 68%; ILS at 12.5 mg/kg [14]: 23%
COc1ccc(C(C#N)(CCN2CCc3cc(OC)c(OC)cc3C2)Sc2ccc(C)cc2)cc1OC (stereo not given) | 4.59 | – | – | – | 67 | 33.7 | 2.3 | ILS at 12.5 mg/kg [13]: 89%; ILS at 12.5 mg/kg [14]: 13%
COc1ccc(C(C#N)(CCCCCN2Cc3cc(OC)c(OC)cc3C2)SC2CCCCC2)cc1OC (stereo in doubt; 28c) | – | 15 | 0.35 | – | – | – | – | –
COc1ccc(C(C#N)(CCCCCCCCN2CCc3cc(OC)c(OC)cc3C2)Sc2ccc(C)cc2)cc1OC (stereo not given) | 7.76 | – | – | – | 24 | 11.6 | 0.36 | ILS at 6.3 mg/kg [17]: 8%; ILS at 6.3 mg/kg [18]: 34%
COc1ccc(C(C#N)(CCCCCN2CCc3cc(OC)c(OCCn4ccnc4)cc3C2)Sc2ccc(C)cc2)cc1OC (stereo in doubt; 39a) | – | 14.7 | 0.69 | 67 | 15 | – | – | ILS at 50 mg/kg [10]: 71%; ILS at 50 mg/kg [12]: 48%; TGI [19]: 46%
COc1ccc(C(CCCCCN2CCc3cc(OC)c(OC)cc3C2)Sc2ccc(C)cc2)cc1OC (stereo not given) | 7.42 | – | – | 58 | 21 | 16.9 | 0.33 | ILS at 6.3 mg/kg [17]: 13%; TGI [15]: 68%; ILS at 6.3 mg/kg [18]: 37%
